# SUMO1 PPI mod: alters human SUMO1 binding to SIM partners; P63165; SUMO1 binding to a labelled peptide, TR-FRET, 1 h; inhibition, % at 20 µM; actives 0.33% (n = 360,000); AID 602429; in the data active = inhibition above about 37%
# DNMT1 block: DNMT1 (human) enzyme inhibition; DNMT1 molecular beacon, Hinp1I cleavage, fluorescence; inhibition (reported as % activation of signal), % at 10 µM; actives 0.83% (n = 360,000); in the data active = inhibition above about 50%
# Target sequence (P26358 504-1616 limits assumed): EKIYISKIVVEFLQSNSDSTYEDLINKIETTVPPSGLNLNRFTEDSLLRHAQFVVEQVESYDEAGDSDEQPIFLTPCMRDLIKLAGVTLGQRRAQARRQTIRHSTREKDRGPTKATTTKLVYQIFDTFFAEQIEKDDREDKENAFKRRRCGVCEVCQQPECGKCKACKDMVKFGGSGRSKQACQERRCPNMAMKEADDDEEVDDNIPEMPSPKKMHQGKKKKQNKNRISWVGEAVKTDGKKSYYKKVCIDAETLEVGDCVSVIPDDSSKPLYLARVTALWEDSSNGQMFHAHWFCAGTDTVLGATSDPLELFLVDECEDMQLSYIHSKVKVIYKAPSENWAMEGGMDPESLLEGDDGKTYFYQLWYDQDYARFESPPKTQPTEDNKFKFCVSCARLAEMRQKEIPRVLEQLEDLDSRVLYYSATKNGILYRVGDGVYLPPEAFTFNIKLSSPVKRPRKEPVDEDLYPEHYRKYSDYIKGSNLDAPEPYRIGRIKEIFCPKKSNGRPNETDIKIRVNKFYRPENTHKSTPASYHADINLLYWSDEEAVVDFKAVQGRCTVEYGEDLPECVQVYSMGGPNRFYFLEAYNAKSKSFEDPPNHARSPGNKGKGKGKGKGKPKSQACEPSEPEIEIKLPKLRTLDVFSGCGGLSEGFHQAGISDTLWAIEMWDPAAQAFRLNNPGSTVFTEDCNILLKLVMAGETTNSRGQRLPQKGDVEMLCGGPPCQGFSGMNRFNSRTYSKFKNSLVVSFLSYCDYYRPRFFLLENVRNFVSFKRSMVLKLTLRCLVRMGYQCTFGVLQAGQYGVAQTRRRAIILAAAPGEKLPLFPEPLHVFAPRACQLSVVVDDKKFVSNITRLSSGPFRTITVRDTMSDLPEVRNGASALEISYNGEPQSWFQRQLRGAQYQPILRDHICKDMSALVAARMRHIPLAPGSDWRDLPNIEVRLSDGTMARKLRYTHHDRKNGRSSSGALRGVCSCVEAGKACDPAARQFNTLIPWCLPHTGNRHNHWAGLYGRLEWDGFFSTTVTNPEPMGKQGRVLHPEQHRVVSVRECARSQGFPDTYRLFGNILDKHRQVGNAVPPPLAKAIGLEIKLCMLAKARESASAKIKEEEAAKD
# Scp-1 inhibitor: Scp-1 (human) phosphatase inhibition; Q9GZU7; Recombinant Scp1, phosphopeptide, malachite green phosphate absorbance; inhibition, % at 20 µM; actives 0.88% (n = 340,000);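 active = inhibition above about 50% at 20 µM, limit read from the data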;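 also: plate controls were DMSO wells with enzyme for no effect and wells lacking enzyme for full effect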
#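 Test system: SCP-1 catalytic domain; Buffer or medium: Acidic Tris acetate buffer with magnesium and detergent; Also added: Phosphorylated 17-residue peptide substrate; Compound: single 20 µM dose, 1% DMSO; Schedule: enzyme reaction 45 min at room temperature, colour 5 min, stabilisation 30 min; Signal: Phosphate-binding colour reagent, absorbance read at 630 nm.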
# STEP inh: blocks human striatal-enriched tyrosine phosphatase | actives 0.25% (n = 360,000) | recombinant STEP, OMFP fluorogenic substrate, fluorescence | inhibition, % at 20 µM | P54829 | AID 588621;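 active = inhibition at 20 µM, scaled per plate between control wells, above about 37%, limit read from the data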;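 also: 0% = DMSO with enzyme and substrate and 100% = substrate only without enzyme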
#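 Assay system: isolated STEP enzyme / Timing: 20 min at room temperature, dark / Doses: 20 µM, 1% DMSO / Technique: fluorescence intensity, excitation 480 nm, emission 540 nm / Reagent: fluorogenic phosphatase substrate OMFP at 25 µM final / Measure: percent inhibition scaled to no-enzyme and uninhibited-enzyme controls, plate-pattern corrected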
# LMPTP block: LMPTP (human) inhibition | actives 0.22% (n = 360,000) | P24666 | recombinant LMPTP-A, OMFP fluorogenic substrate, fluorescence intensity | inhibition, % at 20 µM;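 active = compounds that cut the enzyme signal by at least half of the control window in the single-dose screen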;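 also: plate controls were DMSO wells with enzyme plus substrate for no effect and substrate without enzyme for full effect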
#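 Test system: LMPTP-A phosphatase enzyme; input: 0.625 nM LMPTP-A final; reagent: OMFP substrate, 400 µM final; compound dosing: 20 µM single dose, 3% DMSO; incubation: 50 min dark incubation at room temperature; measured by: endpoint fluorescence intensity from OMFP dephosphorylation; measure: % inhibition relative to no-enzyme and uninhibited control wells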
# STEP conf: STEP (human) phosphatase inhibition, single concentration confirmation; inhibition, % at 20 µM; recombinant STEP, OMFP fluorogenic substrate, fluorescence; shares compounds with STEP inh; AID 623866; actives 32% (n = 520); call rule not given here;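 also: 0% = enzyme with substrate plus DMSO and 100% = substrate without enzyme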
# * marks the source's active call; other numbers are inactive results; · = not tested or not shown. An excerpt weighted towards active compounds, which were near 1.7% of everything screened.
SMILES,SUMO1 PPI mod,DNMT1 block,Scp-1 inhibitor,STEP inh,LMPTP block,STEP conf
Cc1ccc(S(=O)(=O)NCC(=O)NC2CC2)cc1,1,4,-2,-2,-2,·
COc1ccc(C(CNS(=O)(=O)c2ccc(NC(C)=O)c(OC)c2)N2CCCC2)cc1 (stereo not drawn),-2,0,-5,-4,-1,·
Nc1c(C(=O)c2ccc(Br)cc2)oc2ccccc12,-6,-4,-10,43*,0,19
O=C(N/N=C/c1ccc(OC(=O)c2cccc(F)c2)cc1)c1cccnc1,21,48,20,98*,57*,2
N#Cc1cnc(SCC(=O)NNC(=O)COc2cccc3ccccc23)nc1N,10,-6,0,100*,15,1
Cc1cccc(C(=O)NCC(=O)N(C)Cc2nc3ccccc3c(=O)[nH]2)c1,0,3,-2,97*,0,5
CC1(C)Cc2c(sc(N)c2C#N)C(C)(C)N1,4,-5,-3,44*,1,28
COCCN(C(=S)Nc1ccc(OC)c(Cl)c1)C1CCN(C(C)C)CC1,4,0,-1,71*,-2,20
Cc1ccc(C)c(NC(=S)N(CCc2ccncc2)C(C)C)c1,-2,11,-5,-1,2,·
C=C(C)COc1ccc2c(CC)cc(=O)oc2c1,0,1,-1,118*,0,1
Cn1c(SCC(=O)N2CCCC2)nc2cccnc21,0,2,-6,52*,1,1
Cc1csc2ncc(C(=O)NCc3ccccn3)c(=O)n12,1,4,-6,98*,0,10
O=C(NCc1ccc(F)cc1)c1cc(C2CCCN(C(=O)c3ccc4c(c3)CCO4)C2)on1 (stereo not drawn),0,-2,·,-2,0,·
CSc1nnc(C)c(=O)n1COC(=O)COc1ccccc1,-1,1,-4,0,-2,·
Cc1nn(-c2ccccc2)c(C)c1NC(=O)COc1ccc([N+](=O)[O-])cc1,-15,1,1,0,-1,·
CC1(C)Cc2c(sc(NC(=O)C(=O)NCCCN3CCOCC3)c2C#N)CO1,-5,5,0,68*,-1,19
COc1ccc(NC(=O)CN2C(=O)COc3ccc(C)cc32)c(OC)c1,2,4,-7,72*,-1,0
CC(C)CN1CCNC(=O)C1CC(=O)NCCCN1CCCc2ccccc21 (stereo not drawn),-1,-2,-9,-3,2,·
COc1ccc(-c2csc(N3CCC(C(N)=O)(N4CCCCC4)CC3)n2)cc1,-4,3,-5,71*,1,-2
CC(=O)OCC(=O)Nc1ccc([N+](=O)[O-])cc1Cl,-24,2,-15,2,-2,·
CC(C)OCCCN1CN(S(=O)(=O)c2cccs2)c2nc3ccccc3nc21,·,·,-2,·,·,·
COc1ccc(S(=O)(=O)N=C2C=C(C)C(=O)C(C)=C2)cc1,-2,-8,-7,45*,0,-14
COc1ccc(C2(C)NC(=O)N(CC(=O)Nc3ccc4[nH]c(=O)[nH]c4c3)C2=O)cc1 (stereo not drawn),4,-2,1,0,0,·
S=c1nc[nH]c2c1ncn2-c1ccc(Cl)cc1,5,7,5,86*,1,38*
NC(=S)NN=Cc1nccc2ccccc12,-25,-3,23,0,0,·
SMILES,SUMO1 PPI mod,DNMT1 block,Scp-1 inhibitor,STEP inh,LMPTP block,STEP conf
COc1cc(C)c(NC(=O)C(=S)NCCc2ccccc2)cc1C,1,3,-4,47*,2,6
CCOc1cc(/C=C2\C(=N)N3N=CSC3=NC2=O)ccc1OS(=O)(=O)c1ccccc1,9,4,-2,0,1,·
N#Cc1ccc(C(=O)N2CCC3CC2c2cc(-c4ccccc4)ccc23)cc1 (stereo not drawn),8,1,-8,70*,2,21
O=S(=O)(c1ccccc1)N1CCN(C(=S)NCCCN2CCOCC2)CC1,1,2,5,49*,-3,14
N/C(=N\OC(=O)CCCc1ccccc1)c1cccc([N+](=O)[O-])c1,-22,-3,-10,55*,2,15
CCN(Cc1ccccc1)C(=O)COC(=O)[C@@H]1CCCN1C(=O)c1cccs1,2,-1,-1,-2,0,·
COc1ccc(NC(=S)N2CCN(c3ncccn3)CC2)c(OC)c1,1,-1,-11,85*,-1,27
Oc1cc(O)c(CN2CCOCC2)cc1CN1CCOCC1,5,2,0,-4,-1,·
Cc1ccc(OCC(=O)Nc2sc3c(c2C#N)CC(C)(C)NC3(C)C)cc1,-1,-1,-5,3,0,·
COc1cccc(NC(=O)Cc2cn(C)c3ccccc23)c1,0,-6,-7,50*,2,34
S=C(NCCCN1CCOCC1)Nc1ccc(-c2nc3ccccc3[nH]2)cc1,4,-10,-5,65*,0,40*
O=C(C[C@@H]1C[C@@H]2c3cc(NS(=O)(=O)c4ccc(F)cc4)ccc3O[C@@H]2[C@H](CO)O1)N1CCc2ccccc2C1,4,-4,·,-3,0,·
O=C(CCCCn1c(=O)[nH]c2ccsc2c1=O)NCc1ccc2c(c1)OCO2,-2,-1,-12,-1,1,·
CCCCNC(=O)CCC(=O)N1CCN(C(c2ccccc2)c2ccccc2)CC1,1,-2,0,-2,-3,·
Cc1ccccc1C(=O)NCCCCc1ccccc1,1,3,-8,46*,1,7
Cc1cc([N+](=O)[O-])c2[nH]c(C(=O)N/N=C/c3ccccc3C(=O)O)c(-c3ccccc3)c2c1,5,1,2,73*,0,24
O=C(NC(=S)Nc1ccc(CN2CCOCC2)cc1)c1ccc2c(c1)OCCO2,-2,-5,-3,1,1,·
S=C(NCCCN1CCOCC1)Nc1cccc(-c2nnc3n2CCCCC3)c1,2,12,-1,42*,0,23
COc1ccccc1NS(=O)(=O)c1cc(NC(=O)c2sccc2C)ccc1N1CCCC1,3,-7,-7,98*,4,93*
N#C/C(=C/c1ccc(OCc2ccc(C(=O)O)cc2)c(Br)c1)c1cccc(F)c1,20,93*,50*,94*,86*,16
C[C@H]1CCC(=O)N([C@H](CSc2ccc(Br)cc2)Cc2ccccc2)CC1,1,3,-8,5,5,·
